Assay results published in article PMC9104225 (ACS chemical biology, 2021).
Residues, ends and D or L forms follow the SMILES beside them. *: point of attachment. AMC = Cc1cc(=O)oc2cc(N*)ccc12; Cbz = O=C(OCc1ccccc1)*

Legend:
[1] = target: cathepsin B activity in human neuroblastoma cell lysate (Homo sapiens, UniProt P07858); experiment: Cathepsin B activity in neuroblastoma cell homogenate in presence of inhibitors; assay type: biochemical; conditions: 1 μM inhibitor; SHSY5Y homogenate; Z-Arg-Arg-AMC substrate; pH 5.5
In short: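 SHSY5Y cells were grown in 50% MEMalpha/50% F12-K with 10% heat-inactivated FBS at 37 °C under 5% CO2. They were collected in 0.32 M sucrose and freeze-thawed to give homogenate. CA-074-sensitive activity was taken as cathepsin B. Protein was measured by DC assay. Output is nmol AMC/μg/min, mean ± SD, Student's t-test.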

Cathepsin L [2] = target: T1, Cathepsin L (Homo sapiens, UniProt P07711); experiment: Specificity of peptide-AMC substrates: cleavage by cathepsin L; assay type: biochemical
Cathepsin V [3] = target: T2, Cathepsin V (Homo sapiens, UniProt O60911); experiment: Specificity of peptide-AMC substrates: cleavage by cathepsin V; assay type: biochemical
Cathepsin V [4] = target: T2, Cathepsin V; experiment: Specificity of inhibitors: cathepsin V activity with Z-Phe-Arg-AMC; assay type: biochemical; conditions: for IC50: without pre-incubation
Cathepsin S = Cathepsin S (Homo sapiens, UniProt P25774); experiment: Specificity of inhibitors: cathepsin S activity with Z-Phe-Arg-AMC; assay type: biochemical; conditions: for % inhibition / IC50: Cathepsin S; for % inhibition: at 16 μM (16,000 nM) inhibitor; for IC50: without pre-incubation
Cathepsin X = Cathepsin X (Homo sapiens, UniProt Q9UBR2); assay type: biochemical; conditions: pH 4.6, without pre-incubation
cathepsin B [5] = target: T3, cathepsin B (Homo sapiens, UniProt P07858); experiment: Cathepsin B inhibition, fluorogenic assay with Z-Phe-Arg-AMC substrate; assay type: biochemical; conditions: for Ki: irreversible inhibitor KI, mean ± SD; for reduction of cathepsin B activity with Z-Phe-Arg-AMC as substrate: 64 nM inhibitor
Cathepsin C = Cathepsin C (Homo sapiens, UniProt P53634); experiment: Specificity of inhibitors: cathepsin C activity with Gly-Arg-AMC; assay type: biochemical; conditions: for IC50: Cathepsin C, without pre-incubation
Cathepsin L [6] = target: T1, Cathepsin L; experiment: Specificity of inhibitors: cathepsin L activity with Z-Phe-Arg-AMC; assay type: biochemical; conditions: for IC50: pH 4.6, without pre-incubation
Cathepsin H = Cathepsin H (Homo sapiens, UniProt P09668); experiment: Specificity of inhibitors: cathepsin H activity with Arg-AMC; assay type: biochemical
Cathepsin K = target: T4, Cathepsin K (Homo sapiens, UniProt P43235); experiment: Specificity of inhibitors: cathepsin K activity with Z-Phe-Arg-AMC; assay type: biochemical; conditions: for % inhibition: pH 4.6, at 16 μM (16,000 nM) inhibitor
T4 sequence (P43235 115-329): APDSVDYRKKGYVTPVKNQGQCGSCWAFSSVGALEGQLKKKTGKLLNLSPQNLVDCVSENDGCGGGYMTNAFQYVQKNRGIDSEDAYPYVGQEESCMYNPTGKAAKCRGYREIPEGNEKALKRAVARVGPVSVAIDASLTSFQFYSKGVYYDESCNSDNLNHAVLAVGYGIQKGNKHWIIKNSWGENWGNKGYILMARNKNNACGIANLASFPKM

cathepsin B [7] = target: T3, cathepsin B; experiment: pH profile of cathepsin B activity with peptide-AMC substrates; assay type: biochemical; conditions: substrate 60 μM, pH 2 to 9
In short: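 Activated cathepsin B (0.04 ng/μL) was run with 60 μM of each peptide-AMC substrate. Buffers were 50 mM citrate phosphate at pH 2.2–7.4 in 0.4-unit steps plus pH 7.2, and 50 mM Tris-HCl at pH 7.4–9.0. Assays ran at 25 °C with ex360/em460. Activity was taken as RFU/sec, the highest slope over 10 consecutive readings. Results are mean ± SEM, n=3.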

[8] = target: intracellular cathepsin B in SHSY5Y human neuroblastoma cells (Homo sapiens, UniProt P07858); assay type: cell-based; conditions: 50 μM, 6 hrs
In short: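 Intact SHSY5Y cells were treated with test compound for 6 h at 37 °C. They were washed 3× in PBS, homogenised in 0.32 M sucrose and freeze-thawed. Cathepsin B activity was taken as the CA-074-sensitive fraction, normalised to DC-assay protein. Output is nmol AMC/μg/min, mean + SD, n=6, t-test.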

[9] = pH not stated in the sentence for Z-Glu-Lys-AMC, pH 4.6 for Z-Phe-Arg-AMC
[10] = cathepsin B, pH 4.6, without preincubation, Z-Phe-Arg-AMC 40 μM
[11] = cathepsin B, pH 7.2, without preincubation, Z-Phe-Arg-AMC 40 μM

Cathepsin C, sequence (P53634 25-134 limits assumed): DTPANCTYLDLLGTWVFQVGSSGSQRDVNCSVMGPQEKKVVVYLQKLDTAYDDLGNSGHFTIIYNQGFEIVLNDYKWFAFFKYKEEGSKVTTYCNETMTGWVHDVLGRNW
Cathepsin C, sequence (P53634 231-394 limits assumed): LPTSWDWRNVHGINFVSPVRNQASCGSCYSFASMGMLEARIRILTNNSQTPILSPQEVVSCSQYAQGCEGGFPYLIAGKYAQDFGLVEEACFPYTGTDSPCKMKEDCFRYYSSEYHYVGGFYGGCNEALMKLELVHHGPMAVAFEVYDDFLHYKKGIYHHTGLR
Cathepsin C, sequence (P53634 395-463 limits assumed): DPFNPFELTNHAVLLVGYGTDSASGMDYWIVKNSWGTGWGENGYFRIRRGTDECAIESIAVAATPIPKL
T2 sequence (O60911 114-334): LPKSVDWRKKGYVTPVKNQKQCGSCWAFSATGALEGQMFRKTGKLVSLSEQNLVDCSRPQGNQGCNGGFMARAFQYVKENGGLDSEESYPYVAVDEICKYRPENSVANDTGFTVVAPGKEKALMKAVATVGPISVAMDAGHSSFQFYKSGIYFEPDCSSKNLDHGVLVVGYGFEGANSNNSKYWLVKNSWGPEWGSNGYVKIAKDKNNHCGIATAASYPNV
T1 sequence (P07711 114-333): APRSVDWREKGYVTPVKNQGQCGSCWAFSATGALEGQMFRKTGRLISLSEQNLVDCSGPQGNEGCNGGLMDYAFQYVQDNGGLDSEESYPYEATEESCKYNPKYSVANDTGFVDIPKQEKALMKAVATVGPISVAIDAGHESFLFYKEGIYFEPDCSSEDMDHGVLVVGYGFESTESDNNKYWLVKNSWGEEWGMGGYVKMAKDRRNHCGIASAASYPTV
Cathepsin H, sequence (P09668 116-335 limits assumed, other chains not shown): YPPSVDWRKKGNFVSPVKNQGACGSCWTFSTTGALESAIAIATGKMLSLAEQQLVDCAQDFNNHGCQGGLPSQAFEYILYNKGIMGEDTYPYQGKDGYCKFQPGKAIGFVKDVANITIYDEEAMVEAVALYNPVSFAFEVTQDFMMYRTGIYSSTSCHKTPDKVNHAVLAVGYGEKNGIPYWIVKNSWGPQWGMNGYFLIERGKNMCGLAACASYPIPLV
Cathepsin S, sequence (P25774 115-331): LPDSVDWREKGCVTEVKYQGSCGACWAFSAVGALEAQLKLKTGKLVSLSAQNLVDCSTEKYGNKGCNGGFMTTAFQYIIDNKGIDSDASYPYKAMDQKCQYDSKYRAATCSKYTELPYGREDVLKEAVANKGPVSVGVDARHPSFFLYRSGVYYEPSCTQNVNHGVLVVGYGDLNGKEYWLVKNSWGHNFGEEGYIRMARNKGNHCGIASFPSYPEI
Cathepsin X, sequence (Q9UBR2 62-303): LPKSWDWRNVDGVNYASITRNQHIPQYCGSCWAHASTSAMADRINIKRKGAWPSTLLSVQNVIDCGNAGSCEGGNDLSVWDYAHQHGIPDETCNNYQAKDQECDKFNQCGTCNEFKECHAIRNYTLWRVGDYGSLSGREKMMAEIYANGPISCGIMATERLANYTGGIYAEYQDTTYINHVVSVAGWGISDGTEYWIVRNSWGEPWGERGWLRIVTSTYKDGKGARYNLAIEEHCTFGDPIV

Structure (SMILES) | substrate activity for cathepsin L (Cathepsin L [2]; [9]) | substrate activity for cathepsin V (Cathepsin V [3]; [9]) | IC50 (Cathepsin V [4]; Cathepsin V, pH 7.2) [nM] | IC50 (Cathepsin S; pH 4.6) [µM] | IC50 (Cathepsin S; pH 7.2) [µM] | IC50 (Cathepsin X) [µM] | kinact/KI (cathepsin B [5]; cathepsin B, pH 4.6) [M⁻¹ s⁻¹] | Ki (cathepsin B [5]; cathepsin B, pH 4.6) [µM] | IC50 (cathepsin B [5]; [10]) [nM] | kinact/KI (cathepsin B [5]; cathepsin B, pH 7.2) [M⁻¹ s⁻¹] | Ki (cathepsin B [5]; cathepsin B, pH 7.2) [µM] | IC50 (cathepsin B [5]; [11]) [nM] | IC50 (Cathepsin C; pH 4.6) [µM] | IC50 (Cathepsin C; pH 7.2) [µM] | fold more potent for cathepsin B than cathepsin C (IC50) (Cathepsin C; pH 7.2) [fold] | IC50 (Cathepsin L [6]) [µM] | IC50 (Cathepsin H; pH 4.6, without pre-incubation) [µM] | IC50 (Cathepsin H; pH 7.2, without pre-incubation) [µM] | % inhibition (Cathepsin K) | inhibition of proteolytic (cathepsin B) activity in cell lysate [1] | also measured
CCCNC(=O)[C@H]1O[C@@H]1C(=O)N[C@H](C(=O)N1CCC[C@H]1C(=O)O)[C@@H](C)CC [CA-074, reference compound] |  |  |  |  |  |  |  |  |  |  |  |  |  |  |  |  |  |  |  | completely inhibited | 
Cc1cccc(C)c1C(=O)OCC(=O)C(CCCCN)NC(=O)C(CCC(=O)O)NC(=O)OCc1ccccc1 (stereo not drawn) [Z-Glu-Lys-AOMK] |  |  | > 16000 | > 16 | > 16 | > 16 | 2000 | 7.9 | 1100 | 8200 | 2.3 | 320 ± 45 | 8.6 | 12 | 38 | > 16 | > 16 | > 16 | 10% |  | IC50 (Cathepsin V [4]; Cathepsin V, pH 4.6): 1900 nM; % inhibition (Cathepsin V [4]; Cathepsin V, pH 7.2, at 16 μM (16,000 nM) inhibitor): 10%; % inhibition (Cathepsin S; pH 4.6): 26%; % inhibition (Cathepsin S; pH 7.2): 30%; % inhibition (Cathepsin L [6]; pH 4.6, at 16 μM (16,000 nM) inhibitor): 23%; IC50 (Cathepsin K; pH 4.6, without pre-incubation): > 16 µM; IC50 (Cathepsin K; pH 7.2, without pre-incubation): > 16 µM
Cc1cc(=O)oc2cc(NC(=O)[C@H](CCCCN)NC(=O)[C@H](CCCNC(=N)N)NC(=O)OCc3ccccc3)ccc12 [Z-Arg-Lys-AMC] (Cbz-Arg-Lys-{AMC}) |  |  |  |  |  |  |  |  |  |  |  |  |  |  |  |  |  |  |  |  | substrate activity for cathepsin L (Cathepsin L [2]; pH 7.2): no activity; substrate activity for cathepsin V (Cathepsin V [3]; pH 7.2): no activity; pH of maximal (optimal) hydrolysis by cathepsin B (cathepsin B [7]): 7.8 pH
Cc1cccc(C)c1C(=O)OCC(=O)[C@H](CCCCN)NC(=O)[C@H](CCCN=C(N)N)NC(=O)OCc1ccccc1 [Z-Arg-Lys-AOMK] |  |  | 440 | > 16 | 2.2 | > 16 | 1800 | 15 | 1500 | 110000 | 0.13 ± 0.05 | 20 ± 8.3 | > 16 | 0.85 | 43 | > 16 | > 16 | > 16 | no inhibition | completely inhibited | cell permeability [8]: cell permeable; fold more potent for cathepsin B than cathepsin V (IC50) (Cathepsin V [4]; pH 7.2): 22 fold; fold more potent for cathepsin B than cathepsin S (IC50) (Cathepsin S; pH 7.2): 110 fold; reduction of cathepsin B activity with Z-Phe-Arg-AMC as substrate (cathepsin B [5]; pH 4.6): 5%; reduction of cathepsin B activity with Z-Phe-Arg-AMC as substrate (cathepsin B [5]; pH 7.2): 93%; IC50 (cathepsin B [5]; cathepsin B, pH 6.8): 22 nM; fold greater potency at pH 7.2 compared to pH 4.6 (KI values) (cathepsin B [5]; cathepsin B, ratio of KI at pH 4.6 and pH 7.2): 115 fold; inhibition at 16 μM (Cathepsin H; pH 4.6, at 16 μM inhibitor): no inhibition; IC50 (Cathepsin K; pH 4.6, without pre-incubation): > 16 µM; IC50 (Cathepsin K; pH 7.2, without pre-incubation): > 16 µM

More lines, main results first:

substrate activity for cathepsin L (Cathepsin L [2]; [9]) | substrate activity for cathepsin V (Cathepsin V [3]; [9]) | IC50 (Cathepsin V [4]; Cathepsin V, pH 7.2) [nM] | IC50 (Cathepsin S; pH 4.6) [µM] | IC50 (Cathepsin S; pH 7.2) [µM] | IC50 (Cathepsin X) [µM] | kinact/KI (cathepsin B [5]; cathepsin B, pH 4.6) [M⁻¹ s⁻¹] | Ki (cathepsin B [5]; cathepsin B, pH 4.6) [µM] | IC50 (cathepsin B [5]; [10]) [nM] | kinact/KI (cathepsin B [5]; cathepsin B, pH 7.2) [M⁻¹ s⁻¹] | Ki (cathepsin B [5]; cathepsin B, pH 7.2) [µM] | IC50 (cathepsin B [5]; [11]) [nM] | IC50 (Cathepsin C; pH 4.6) [µM] | IC50 (Cathepsin C; pH 7.2) [µM] | fold more potent for cathepsin B than cathepsin C (IC50) (Cathepsin C; pH 7.2) [fold] | IC50 (Cathepsin L [6]) [µM] | IC50 (Cathepsin H; pH 4.6, without pre-incubation) [µM] | IC50 (Cathepsin H; pH 7.2, without pre-incubation) [µM] | % inhibition (Cathepsin K) | Structure (SMILES) | inhibition of proteolytic (cathepsin B) activity in cell lysate [1] | also measured
cleaved | cleaved |  |  |  |  |  |  |  |  |  |  |  |  |  |  |  |  |  | Cc1cc(=O)oc2cc(NC(=O)C(CCCN=C(N)N)NC(=O)C(Cc3ccccc3)NC(=O)OCc3ccccc3)ccc12 (stereo not drawn) [Z-Phe-Arg-AMC, reference compound] (Cbz-Phe-Arg-{AMC}; configuration not given here) |  | 
no activity | no activity |  |  |  |  |  |  |  |  |  |  |  |  |  |  |  |  |  | Cc1cc(=O)oc2cc(NC(=O)[C@H](CCCCN)NC(=O)[C@H](CCC(=O)O)NC(=O)OCc3ccccc3)ccc12 [Z-Glu-Lys-AMC] (Cbz-Glu-Lys-{AMC}) |  | pH of maximal (optimal) hydrolysis by cathepsin B (cathepsin B [7]): 4.6 pH
